These results are taken from ChEMBL document CHEMBL1255317, “Attenuated vancomycin bactericidal activity against Staphylococcus aureus hemB mutants expressing the small-colony-variant phenotype” (2008).

Experiment [1] concerns Staphylococcus aureus. Briefly: Antimicrobial activity against methicillin resistant Staphylococcus aureus COL assessed as bacterial killing by time kill study. The experiment is classed as functional, organism-based.
Experiment [2] concerns Staphylococcus aureus. Briefly: Antimicrobial activity against methicillin resistant Staphylococcus aureus Newman assessed as bacterial killing by time kill study. It counts as functional, organism-based.
Experiment [3] deals with Staphylococcus aureus. Briefly: Antimicrobial activity against methicillin resistant Staphylococcus aureus isolate A20780 I isolated from persistent bacterial infection patient assessed as bacterial killing by time kill study. The experiment is classed as functional, organism-based.
Experiment [4] relates to Staphylococcus aureus. Kind of experiment: Antimicrobial activity against methicillin resistant Staphylococcus aureus COL assessed as bacterial killing at 64 times MIC after 24 hrs by time kill study relative to baseline. It counts as functional. An outline of the steps:
(§1)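 Time-kill in Ca/Mg-supplemented BHI. A 0.5 McFarland saline suspension was diluted to about 10^7 CFU/ml with vancomycin in 10-ml cultures, shaken at 35°C. Counts at 0, 1, 2, 4, 6 and 24 h by spiral plating on BHI agar, incubated 24 h at 35°C (48 h for Ia48 and III33). Drug-free growth controls were run. Value is the 24-h log10 CFU/ml change from baseline; runs were duplicate to quadruplicate.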

Experiment [5] has as its system Staphylococcus aureus. Kind of experiment: Antimicrobial activity against methicillin resistant Staphylococcus aureus Newman assessed as bacterial killing at 64 times MIC after 24 hrs by time kill study relative to baseline. The experiment is classed as functional. An outline of the steps:
as §1

Experiment [6] deals with Staphylococcus aureus. Kind of experiment: Antimicrobial activity against methicillin resistant Staphylococcus aureus isolate A20780 I isolated from persistent bacterial infection patient assessed as bacterial killing at 64 times MIC after 24 hrs by time kill study. The experiment is classed as functional. An outline of the steps: as §1
Experiment [7] concerns Staphylococcus aureus. Kind of experiment: Antimicrobial activity against methicillin resistant Staphylococcus aureus isolate A20780 II with hemin auxotrophism and expressing small-colony-variant phenotype isolated from persistent bacterial infection patient assessed as bacterial killing at 64 times MIC after 24 hrs by time kill study. It counts as functional. An outline of the steps:
as §1

Experiment [8] has as its system Staphylococcus aureus. Kind of experiment: Antimicrobial activity against methicillin resistant Staphylococcus aureus Ia48 containing hemB mutation (hemB::ermB) expressing small-colony-variant phenotype assessed as bacterial killing at 64 times MIC after 24 hrs by time kill study. It counts as functional. An outline of the steps:
as §1

In experiment [9] the test system is Staphylococcus aureus. Briefly: Antimicrobial activity against methicillin resistant Staphylococcus aureus III33 containing hemB mutation (hemB::ermB) expressing small-colony-variant phenotype assessed as bacterial killing at 64 times MIC after 24 hrs by time kill study. The experiment is classed as functional. The method in brief:
as §1

`CN[C@H](CC(C)C)C(=O)N[C@H]1C(=O)N[C@@H](CC(N)=O)C(=O)N[C@H]2C(=O)N[C@H]3C(=O)N[C@H](C(=O)N[C@H](C(=O)O)c4cc(O)cc(O)c4-c4cc3ccc4O)[C@H](O)c3ccc(c(Cl)c3)Oc3cc2cc(c3O[C@@H]2O[C@H](CO)[C@@H](O)[C@H](O)[C@H]2O[C@H]2C[C@](C)(N)[C@H](O)[C@H](C)O2)Oc2ccc(cc2Cl)[C@H]1O` [VANCOMYCIN]: the Activity result in the experiment on Staphylococcus aureus [1], with Staphylococcus aureus [2] and with Staphylococcus aureus [3] was “Dose-dependent effect” throughout. The log10CFU/ml turned out to be 3.99 with Staphylococcus aureus [4]; 4.81 in the experiment with Staphylococcus aureus [5]; 2.39 in the experiment with Staphylococcus aureus [6]; 1.78 with Staphylococcus aureus [7]; 1.4 in the experiment with Staphylococcus aureus [8]; 1.88 in the experiment with Staphylococcus aureus [9].
